Experiments:
OVCAR-4 = assay: Growth inhibition of human OVCAR4 cells after 48 hrs by sulforhodamine B assay; type: functional; settings: OVCAR-4, 48 h
Method in brief: (§1)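 NCI screen panel. Five 10-fold concentrations from 10^-4 to 10^-8 M. Exposure for the last 48 h of a 72 h incubation. Growth estimated by sulforhodamine B protein assay. GI50 is the concentration giving 50% growth inhibition. Where that level was not reached or was exceeded, the value is given as above or below the highest or lowest concentration tested.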

HOP-92 = assay: Growth inhibition of human HOP92 cells after 48 hrs by sulforhodamine B assay; type: functional; settings: HOP-92, 48 h; method in brief: as §1
HL-60(TB) = assay: Growth inhibition of human HL-60(TB) cells after 48 hrs by sulforhodamine B assay; type: functional; settings: HL-60, 48 h
Method in brief: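 NCI 60-cell-line screen protocol: cells exposed to compound at five 10-fold dilutions from 10^-4 to 10^-8 M for the last 48 h of a 72 h incubation. Sulforhodamine B protein assay estimated viability/growth. GI50 (50% growth inhibition) derived; where not reached or exceeded, reported as greater or less than the highest or lowest concentration tested.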

BT-549 = assay: Growth inhibition of human BT549 cells after 48 hrs by sulforhodamine B assay; type: functional; settings: BT-549, 48 h; method in brief: as §1
NCI-H522 = assay: Growth inhibition of human NCI-H522 cells after 48 hrs by sulforhodamine B assay; type: functional; settings: NCI-H522, 48 h; method in brief: as §1
OVCAR-8 = assay: Growth inhibition of human OVCAR8 cells after 48 hrs by sulforhodamine B assay; type: functional; settings: OVCAR-8, 48 h; method in brief: as §1
IGROV-1 = assay: Growth inhibition of human IGROV1 cells after 48 hrs by sulforhodamine B assay; type: functional; settings: IGROV-1, 48 h; method in brief: as §1
MOLT-4 = assay: Growth inhibition of human MOLT4 cells after 48 hrs by sulforhodamine B assay; type: functional; settings: MOLT-4, 48 h; method in brief: as §1
SK-MEL-28 = assay: Growth inhibition of human SK-MEL-28 cells after 48 hrs by sulforhodamine B assay; type: functional; settings: SK-MEL-28, 48 h; method in brief: as §1
HCT-15 = assay: Growth inhibition of human HCT15 cells after 48 hrs by sulforhodamine B assay; type: functional; settings: HCT-15, 48 h; method in brief: as §1
A549 = assay: Growth inhibition of human A549 cells after 48 hrs by sulforhodamine B assay; type: functional; settings: A549, 48 h; method in brief: as §1
SNB-19 = assay: Growth inhibition of human SNB19 cells after 48 hrs by sulforhodamine B assay; type: functional; settings: SNB-19, 48 h
Method in brief: (§2)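 NCI in vitro panel screen. Compounds tested at five 10-fold dilutions, 10^-4 to 10^-8 M. Cells in 96-well plates were exposed for the last 48 h of a 72 h incubation. Viability/growth was read by sulforhodamine B protein assay. GI50 is the concentration giving 50% growth inhibition. Values beyond the tested range are reported as greater or less than the maximum or minimum concentration.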

SK-MEL-5 = assay: Growth inhibition of human SK-MEL-5 cells after 48 hrs by sulforhodamine B assay; type: functional; settings: SK-MEL-5, 48 h; method in brief: as §1
MT4 = assay: Antiproliferative activity against human MT4 cells assessed as reduction of growth by MTT assay; type: functional, cell-based
Method in brief: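 MT-4 lymphoblastoid T cells (ATCC) in RPMI 1640 with 10% FCS, penicillin/streptomycin, checked for mycoplasma. 1 × 10⁴ mock-infected cells per well with serial dilutions from a 100 mM DMSO stock. Incubated 4 days at 37 °C, viable cells counted by MTT. IC50 versus untreated controls by linear regression. Mean of three separate experiments.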

ACHN = assay: Growth inhibition of human ACHN cells after 48 hrs by sulforhodamine B assay; type: functional; method in brief: as §1
SF-295 = assay: Growth inhibition of human SF295 cells after 48 hrs by sulforhodamine B assay; type: functional; settings: SF-295, 48 h; method in brief: as §1
KM12 = assay: Growth inhibition of human KM12 cells after 48 hrs by sulforhodamine B assay; type: functional; settings: KM12, 48 h; method in brief: as §1
UO-31 = assay: Growth inhibition of human UO31 cells after 48 hrs by sulforhodamine B assay; type: functional; settings: UO-31, 48 h; method in brief: as §2
MDA-MB-435 = assay: Growth inhibition of human MDA-MB-435 cells after 48 hrs by sulforhodamine B assay; type: functional; settings: MDA-MB-435, 48 h; method in brief: as §1
RXF 393 = assay: Growth inhibition of human RXF393 cells after 48 hrs by sulforhodamine B assay; type: functional; settings: RXF 393, 48 h; method in brief: as §1
[1] = Growth inhibition of human […] cells after 48 hrs by sulforhodamine B assay; type: functional; method in brief: as §1
NCI-H322M = assay: Growth inhibition of human NCI-H322M cells after 48 hrs by sulforhodamine B assay; type: functional; method in brief: as §1
786-0 = assay: Growth inhibition of human 786-0 cells after 48 hrs by sulforhodamine B assay; type: functional; settings: 786-0, 48 h; method in brief: as §1
TK-10 = assay: Growth inhibition of human TK10 cells after 48 hrs by sulforhodamine B assay; type: functional; settings: TK-10, 48 h; method in brief: as §2
K562 = assay: Growth inhibition of human K562 cells after 48 hrs by sulforhodamine B assay; type: functional; settings: K562, 48 h; method in brief: as §1
MCF7 = assay: Growth inhibition of human MCF7 cells after 48 hrs by sulforhodamine B assay; type: functional; settings: MCF7, 48 h; method in brief: as §1

## N#C/C(=C\N1CCN(C(=O)c2ccco2)C1=S)C(=O)Nc1ccc(Cl)cc1
OVCAR-4
  GI50: 25.2 µM
HOP-92
  GI50: 21.5 µM
HL-60(TB)
  GI50: 10.5 µM
BT-549
  GI50: 8.6 µM
NCI-H522
  GI50: 16.7 µM
OVCAR-8
  GI50: 20.6 µM
IGROV-1
  GI50: 25.3 µM
MOLT-4
  GI50: 17.7 µM
SK-MEL-28
  GI50: 18.7 µM
HCT-15
  GI50: 21.3 µM
A549
  GI50: 25.8 µM
SNB-19
  GI50: 27.6 µM
SK-MEL-5
  GI50: 11.2 µM
MT4
  IC50: 6.5 µM
ACHN
  GI50: 15.3 µM
SF-295
  GI50: 20.2 µM
KM12
  GI50: 16.3 µM
UO-31
  GI50: 12 µM
MDA-MB-435
  GI50: 15.2 µM
RXF 393
  GI50: 13.1 µM
[1]
  GI50: 10.5 µM
NCI-H322M
  GI50: 28.6 µM
786-0
  GI50: 17.4 µM
TK-10
  GI50: 19.4 µM
K562
  GI50: 16.1 µM
MCF7
  GI50: 21 µM
